Here are results for 20 molecules from ChEMBL document CHEMBL1138808, “Synthesis and anticancer activity of simplified indenoisoquinoline topoisomerase I inhibitors lacking substituents on the aromatic rings” (2004).

Assay [1] is described as follows: Growth inhibitory activity against human CNSSF-539 cell line. It counts as functional. The essentials: (§1)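 Growth inhibition in human cancer cell culture. GI50 is the concentration giving 50% growth inhibition. Compounds were tested at concentrations up to […].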
Assay [2] concerns Panel (Carcinoma cell lines). Briefly: Mean graph mid point for growth inhibition of human cancer cell lines. In kind it is functional. More on the design: unit not given here. The essentials:
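Mean graph midpoint of growth inhibition, taken across all human cancer cell lines successfully tested. Compounds were tested at concentrations up to […], and GI50 is the concentration giving 50% growth inhibition.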

The target of assay [3] is T1, DNA topoisomerase 1 (Homo sapiens) (UniProt P11387).
T1 sequence (whole entry): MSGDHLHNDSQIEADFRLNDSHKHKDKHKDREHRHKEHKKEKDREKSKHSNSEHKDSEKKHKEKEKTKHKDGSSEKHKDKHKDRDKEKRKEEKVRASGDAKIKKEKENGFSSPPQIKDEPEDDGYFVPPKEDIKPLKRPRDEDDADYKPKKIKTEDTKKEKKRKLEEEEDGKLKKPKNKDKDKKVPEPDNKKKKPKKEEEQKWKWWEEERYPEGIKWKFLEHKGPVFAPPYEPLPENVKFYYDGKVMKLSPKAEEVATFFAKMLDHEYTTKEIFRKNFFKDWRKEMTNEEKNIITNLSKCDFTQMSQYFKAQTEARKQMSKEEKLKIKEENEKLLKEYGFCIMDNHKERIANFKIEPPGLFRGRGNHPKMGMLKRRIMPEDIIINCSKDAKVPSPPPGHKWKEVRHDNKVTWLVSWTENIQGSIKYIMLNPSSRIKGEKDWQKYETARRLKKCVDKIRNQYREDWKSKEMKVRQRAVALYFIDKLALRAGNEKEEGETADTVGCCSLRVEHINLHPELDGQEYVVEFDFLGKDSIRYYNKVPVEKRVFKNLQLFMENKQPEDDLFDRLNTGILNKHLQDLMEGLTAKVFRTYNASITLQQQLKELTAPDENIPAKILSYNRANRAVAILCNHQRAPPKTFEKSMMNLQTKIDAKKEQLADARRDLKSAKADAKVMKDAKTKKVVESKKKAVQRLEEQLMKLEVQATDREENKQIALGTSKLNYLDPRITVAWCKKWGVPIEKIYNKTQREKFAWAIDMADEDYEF
Briefly: Induction of topoisomerase I mediated DNA cleavage; Greater activity than parent compound 1.

Assay [4] concerns HOP-62. Briefly: Growth inhibitory activity against human lung HOP-62 cell line. It counts as functional. In short, it runs like this: as §1
The subject of assay [5] is SN12C. As to the kind of experiment: Growth inhibitory activity against human renal SN12C cell line. It counts as functional. The essentials: as §1
For assay [6], the system named is HCT-116. As to the kind of experiment: Growth inhibitory activity against human colon HCT116 cell line. It counts as functional. The essentials:
as §1

The subject of assay [7] is OVCAR-3. As to the kind of experiment: Growth inhibitory activity against human ovarian OVCAR-3 cell line. In kind it is functional. The essentials:
as §1

Assay [8] relates to DU-145. As to the kind of experiment: Growth inhibitory activity against human prostate DU-145 cell line. It counts as functional. The essentials: as §1
The subject of assay [9] is UACC-62. Briefly: Growth inhibitory activity against human melanoma UACC-62 cell line. In kind it is functional. The essentials:
as §1

Assay [10] deals with MDA-MB-435. Briefly: Growth inhibitory activity against human breast MDA-MB-435 cell line. In kind it is functional. The essentials:
as §1

The target in assay [11] is T1, DNA topoisomerase 1 (Homo sapiens). As to the kind of experiment: Induction of topoisomerase I mediated DNA cleavage; weak activity.
Assay [12] shares this target. As to the kind of experiment: Induction of topoisomerase I mediated DNA cleavage; Activity similar to parent compound 1.
Assay [13] has the same target. Briefly: Induction of topoisomerase I mediated DNA cleavage; greater activity than parent compound 1.

Calls of active or inactive are those of the source. No cut-off for these calls is given here. Some results are limits rather than exact numbers.

By GI50 is commonly meant the concentration giving 50% growth inhibition. For the molecule `COc1cc2c3c(n(CCN)c(=O)c2cc1OC)-c1cc2c(cc1C3=O)OCO2.Cl`, the GI50 in assay [1] worked out at 1300 nM; in assay [4], 580 nM; in [5], 360 nM; in assay [6], 68 nM; in assay [7] it was 860 nM; in assay [8], 400 nM. Also, the values for the GI50 in assay [9] and in [10] were 140 nM and 1040 nM, respectively. Also, the “Mean graph mid point” value in [2] came out at 0.34. Moreover, in assay [3], the DNA cleavage entry is on record as “Greater activity than compound 1”.

On to `COc1cc2c3c(n(CCCN(C)C)c(=O)c2cc1OC)-c1cc2c(cc1C3=O)OCO2`, for which the GI50 in assay [1] came out at 190 nM; in assay [4], 18 nM; in assay [5] it was 900 nM; in assay [6], 120 nM; in assay [7], 1400 nM; in assay [8] it was 140 nM. Also, the figures for the GI50 in assay [9] and in [10] were 540 nM and 650 nM, respectively. Also, in [2], the “Mean graph mid point” value is recorded as 0.35. Besides, the DNA cleavage entry in [3] was “Greater activity than compound 1”.

In the case of `Cl.NCCCn1c2c(c3ccccc3c1=O)C(=O)c1cc3c(cc1-2)OCO3`, the GI50 stood at 430 nM in assay [1]; 280 nM in [4]; 190 nM in assay [5]; 680 nM in assay [6]; 1450 nM in assay [7]; 60 nM in [8]. In addition, the GI50 was found to be 180 nM in [9] and 1820 nM in [10]. For the same molecule, the “Mean graph mid point” value in assay [2] stood at 0.25. For the same molecule, the DNA cleavage entry in assay [11] was “Weak activity”.

As to `O=C1c2cc3c(cc2-c2c1c1ccccc1c(=O)n2CCCBr)OCO3`, the GI50 turned out to be 370 nM in [1]; 230 nM in assay [5]; 22400 nM in assay [6]; 18200 nM in [7]; 7590 nM in assay [8]; 25700 nM in assay [10]. Further, the “Mean graph mid point” value in assay [2] was 9.77. Also, in [11], the DNA cleavage result is “Weak activity”.

For the molecule `CCCn1c2c(c3ccccc3c1=O)C(=O)c1cc3c(cc1-2)OCO3`, the GI50 in assay [1] was greater than 100000 nM; in assay [4], greater than 100000 nM; in assay [5], greater than 100000 nM; in assay [6], 30200 nM; in [7], 20900 nM; in [8] it was greater than 100000 nM. For the same molecule, the GI50 in assay [9] and in [10] was greater than 100000 nM in each case. Also, the “Mean graph mid point” value in assay [2] came to 66.1. In assay [12], the DNA cleavage result was “Activity similar to parent compound 1”.

Molecule `COc1cc2c3c(n(CCCN)c(=O)c2cc1OC)-c1cc2c(cc1C3=O)OCO2.Cl` gave a GI50 in assay [1] of 260 nM. Further, the “Mean graph mid point” value in assay [2] came out at 0.16. Besides, the DNA cleavage result in assay [13] is recorded as “greater activity than compound 1”.

As for `COc1cc2c3c(n(CCCNCCO)c(=O)c2cc1OC)-c1cc2c(cc1C3=O)OCO2.Cl`, the GI50 in assay [1] was 40 nM; in assay [5] it was greater than 10 nM; in assay [7], 350 nM; in assay [8] it was greater than 10 nM. For the same molecule, the “Mean graph mid point” value in assay [2] is 0.11. In addition, in [3], the DNA cleavage result is given as “Greater activity than compound 1”.

`O=C1c2ccccc2-c2c1c1ccccc1c(=O)n2CCO`: the GI50 in assay [1] came to 12200 nM. Also, the DNA cleavage entry in assay [12] was “Activity similar to parent compound 1”.

Take `N=C(N)NCCCn1c2c(c3ccccc3c1=O)C(=O)c1ccccc1-2.O=C(O)C(F)(F)F`: the GI50 in assay [1] is 370 nM; in [4] it was 690 nM; in [5], 230 nM; in assay [6], 22400 nM; in assay [7] it was 18200 nM; in [8] it was 7590 nM. Besides, the GI50 in assay [9] was found to be 11000 nM; in [10] it was 25700 nM. In assay [2], the “Mean graph mid point” value was found to be 9.77. The DNA cleavage entry in [3] is reported as “Greater activity than compound 1”.

Regarding `O=C1c2ccccc2-c2c1c1ccccc1c(=O)n2CCN1CCOCC1`, the GI50 is 85100 nM in assay [1]; greater than 100000 nM in [4]; 93300 nM in [5]; 36300 nM in [6]; 81300 nM in [7]; greater than 100000 nM in [8]. In addition, the GI50 in assay [9] was 29500 nM; in assay [10] it was greater than 100000 nM. In assay [2], the “Mean graph mid point” value came to 67.6. The DNA cleavage entry in assay [3] is recorded as “Greater activity than compound 1”.

In the case of `O=C1c2ccccc2-c2c1c1ccccc1c(=O)n2CCCO`, the 50% growth inhibitory concentration (GI50) in [1] worked out at 52500 nM. In assay [12], the DNA cleavage entry was “Activity similar to parent compound 1”.

Consider `COc1cc2c(cc1OC)-c1c(c3ccccc3c(=O)n1CCCN)C2=O.Cl`, for which, in assay [1], the GI50 came out at 2930 nM. The “Mean graph mid point” value in [2] is given as 0.62. Moreover, the DNA cleavage entry in assay [12] was “Activity similar to parent compound 1”.

Regarding `Cl.Cl.O=C1c2ccccc2-c2c1c1ccccc1c(=O)n2CCCNCCCn1ccnc1`, the GI50 in [1] turned out to be 1070 nM; in assay [4], 410 nM; in [5], 2000 nM; in [6] it was 1580 nM; in [7], 1780 nM; in assay [8], 410 nM. Also, the concentration for 50% growth inhibition (GI50) in assay [9] stood at 6920 nM; in assay [10] it was 1450 nM. The “Mean graph mid point” value in assay [2] was determined as 1. The DNA cleavage result in assay [12] is recorded as “Activity similar to parent compound 1”.

Turning to `CCn1c2c(c3ccccc3c1=O)C(=O)c1cc3c(cc1-2)OCO3`, the GI50 in assay [1] was 40700 nM; in [4] it was 36300 nM; in assay [5] it was greater than 100000 nM; in assay [6] it was 95500 nM; in [7], 89100 nM; in [8] it was greater than 100000 nM. Further, the values for the 50% growth inhibitory concentration (GI50) in assay [9] and in assay [10] were 20000 nM and greater than 100000 nM, respectively. The “Mean graph mid point” value in assay [2] is 51.3. In assay [13], the DNA cleavage result is on record as “greater activity than compound 1”.

As to `Cl.NCCCn1c2c(c3ccccc3c1=O)C(=O)c1ccccc1-2`, the GI50 in assay [1] amounted to 250 nM; in assay [4] it was 200 nM; in [5], 160 nM; in [6], 180 nM; in assay [7], 1380 nM; in [8], 220 nM. Further, the 50% growth inhibitory concentration (GI50) in assay [9] worked out at 260 nM; in assay [10], 780 nM. In assay [2], the “Mean graph mid point” value is reported as 0.32. Besides, the DNA cleavage result in assay [13] is listed as “greater activity than compound 1”.

Consider `Cl.NCCCCn1c2c(c3ccccc3c1=O)C(=O)c1ccccc1-2`, for which the concentration for 50% growth inhibition (GI50) in [1] came out at 100 nM; in [4], 80 nM; in assay [5], 40 nM; in assay [6], 100 nM; in [7], 520 nM; in assay [8], 10 nM. In addition, the GI50 was 50 nM in assay [9] and 840 nM in [10]. The “Mean graph mid point” value in assay [2] was 0.16. In addition, the DNA cleavage entry in assay [13] is “greater activity than compound 1”.

Turning to `CC[C@@]1(O)C(=O)OCc2c1cc1n(c2=O)Cc2cc3ccccc3nc2-1` [CAMPTOTHECIN], in assay [1], halving of growth (GI50) required 10 nM. The “Mean graph mid point” value in assay [2] is 0.04. Also, in [3], the DNA cleavage result was “Active”.

As for `CN(C)CCCn1c2c(c3ccccc3c1=O)C(=O)c1ccccc1-2`, in assay [2], the “Mean graph mid point” value came out at 1.86. In addition, the DNA cleavage entry in assay [13] is given as “greater activity than compound 1”. The GI50 was found to be 1740 nM in assay [4]; 910 nM in assay [5]; 580 nM in assay [6]; 1700 nM in assay [7]; 1320 nM in assay [8]; 510 nM in [9]. The same molecule yielded a GI50 in assay [10] of 2820 nM.

As to `COc1cc2c3c(n(C)c(=O)c2cc1OC)-c1cc2c(cc1C3=O)OCO2`, the GI50 in assay [1] is 41000 nM; in assay [4], 1300 nM; in assay [5] it was 68000 nM; in assay [6], 35000 nM; in [8], 37000 nM; in [9], 4200 nM. Moreover, it took 96000 nM to inhibit growth in assay [10] by half (GI50). In addition, the “Mean graph mid point” value in [2] came to 20. Besides, in assay [12], the DNA cleavage result is “Activity similar to parent compound 1”.

On to `Cl.NCCn1c2c(c3ccccc3c1=O)C(=O)c1ccccc1-2`, for which the GI50 in assay [1] stood at 210 nM; in assay [4], 620 nM; in assay [5] it was 490 nM; in assay [6] it was 270 nM; in assay [7], 710 nM; in [8], 760 nM. Moreover, the GI50 in assay [9] and in assay [10] was 920 nM in each case. Further, the “Mean graph mid point” value in assay [2] was determined as 0.53. In [13], the DNA cleavage result was “greater activity than compound 1”.
